Measured values: ChEMBL document CHEMBL3120102, “Structure-based design, synthesis and biological evaluation of novel anthra[1,2-d]imidazole-6,11-dione homologues as potential antitumor agents” (2013)

How the values were obtained:
Assay type in all cases: functional
OVCAR-5 = experiment: (§1) Cytotoxicity against human OVCAR5 cells assessed as growth inhibition after 48 hrs by SRB assay
Outline: (§2)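 NCI 60-cell-line screen, five-dose stage: each cell line exposed for 48 h to five concentrations spanning five log steps; cellular protein measured by sulforhodamine B colorimetry. A time-zero cell control and plates without drug are used to derive GI50, TGI and LC50 from log-concentration dose-response curves.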

[1] = as §1; conditions: OVCAR-5, 48 h; outline: as §2
HOP-62 = experiment: Cytotoxicity against human HOP62 cells assessed as growth inhibition after 48 hrs by SRB assay; conditions: for GI50 / TGI / LC50 (concentration killing 50% of cells relative to time zero): HOP-62, 48 h
Outline: (§3)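 NCI 60-cell-line five-dose screen at […]. Drug exposure was 48 h, followed by sulforhodamine B protein staining. GI50, TGI and LC50 were calculated against a time-zero control and untreated plates, with dose–response curves plotted from log10 concentration.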

SK-MEL-28 = experiment: Cytotoxicity against human SK-MEL-28 cells assessed as growth inhibition after 48 hrs by SRB assay; conditions: for GI50 / TGI / LC50: SK-MEL-28, 48 h; outline: as §2
A549 = experiment: Cytotoxicity against human A549 cells assessed as growth inhibition after 48 hrs by SRB assay; conditions: for TGI / GI50 / LC50 (concentration killing 50% of cells): A549, 48 h; outline: as §3
COLO 205 = experiment: Cytotoxicity against human COLO205 cells assessed as growth inhibition after 48 hrs by SRB assay; conditions: for GI50 / TGI / LC50: COLO 205, 48 h; outline: as §3
DU-145 = experiment: Cytotoxicity against human DU145 cells assessed as growth inhibition after 48 hrs by SRB assay; conditions: for GI50 / TGI / CC50: DU-145, 48 h; for CC50: read-out: LC50 (the source's name); outline: as §3
CAKI-1 = experiment: Cytotoxicity against human CAKI-1 cells assessed as growth inhibition after 48 hrs by SRB assay; outline: as §3
U-251 = experiment: Cytotoxicity against human U251 cells assessed as growth inhibition after 48 hrs by SRB assay; conditions: for GI50 / TGI / CC50: U-251, 48 h; for CC50: read-out: LC50 (the source's name)
Outline: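 NCI 60-cell-line screen, two stages. Five-dose testing at […]. Cellular protein measured by sulforhodamine B colorimetry after 48 h drug exposure. A time-zero control and drug-free plates are used to derive GI50, TGI and LC50 from dose-response curves plotted as log10 concentration per cell line.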

HOP-92 = experiment: Cytotoxicity against human HOP92 cells assessed as growth inhibition after 48 hrs by SRB assay; conditions: for GI50 / TGI / CC50: HOP-92, 48 h; for CC50: read-out: LC50 (the source's name); outline: as §3

| SMILES | growth inhibition (GI) (OVCAR-5) | GI50 [1] [µM] | TGI [1] [µM] | growth inhibition (GI) (HOP-62) | GI50 (HOP-62) [µM] | TGI (HOP-62) [µM] | growth inhibition (GI) (SK-MEL-28) | GI50 (SK-MEL-28) [µM] | TGI (SK-MEL-28) [µM] | growth inhibition (GI) (A549) | TGI (A549) [µM] | growth inhibition (GI) (COLO 205) | GI50 (COLO 205) [µM] | TGI (COLO 205) [µM] | growth inhibition (GI) (DU-145) | GI50 (DU-145) [µM] | TGI (DU-145) [µM] | CC50 (DU-145) [µM] | growth inhibition (GI) (U-251) | GI50 (U-251) [µM] | other results |
| --- | --- | --- | --- | --- | --- | --- | --- | --- | --- | --- | --- | --- | --- | --- | --- | --- | --- | --- | --- | --- | --- |
| CN(C)CCCSc1nc2ccc3c(c2[nH]1)C(=O)c1ccccc1C3=O | Dose-dependent effect | 12.7 | 25.9 | Dose-dependent effect | 5.9 | 21.2 | Dose-dependent effect | 13.5 | 26.3 | Dose-dependent effect | 12.6 | Dose-dependent effect | 3.41 | 17.1 | Dose-dependent effect | 2.38 | 12.9 | 35.9 | Dose-dependent effect | 10.1 | growth inhibition (GI) (CAKI-1): Dose-dependent effect; GI50 (CAKI-1; CAKI-1, 48 h): 822 nM; TGI (CAKI-1; CAKI-1, 48 h): 11 µM; TGI (U-251): 22 µM; CC50 (U-251): 48 µM |
| CCCSc1nc2ccc3c(c2[nH]1)C(=O)c1ccccc1C3=O | Dose-dependent effect | 58.1 | > 100 | Dose-dependent effect | 1.94 | 4.27 | Dose-dependent effect | > 100 | > 100 | Dose-dependent effect | > 100 | Dose-dependent effect | > 100 | > 100 | Dose-dependent effect | > 100 | > 100 | > 100 | Dose-dependent effect | 7.05 | LC50 [1]: > 100 µM; LC50 (concentration killing 50% of cells relative to time zero) (HOP-62): 9.36 µM; LC50 (SK-MEL-28): > 100 µM; GI50 (A549): 6.37 µM; LC50 (concentration killing 50% of cells) (A549): > 100 µM; LC50 (COLO 205): > 100 µM; growth inhibition (GI) (HOP-92): Dose-dependent effect; GI50 (HOP-92): 15 µM; TGI (HOP-92): > 100 µM; CC50 (HOP-92): > 100 µM; growth inhibition (GI) (CAKI-1): Dose-dependent effect; GI50 (CAKI-1; CAKI-1, 48 h): 3070 nM; LC50 (CAKI-1; CAKI-1, 48 h): > 100 µM; TGI (CAKI-1; CAKI-1, 48 h): > 100 µM; TGI (U-251): > 100 µM; CC50 (U-251): > 100 µM |
| CCSc1nc2ccc3c(c2[nH]1)C(=O)c1ccccc1C3=O | Dose-dependent effect | 6.25 | > 100 | Dose-dependent effect | 25.9 | > 100 | Dose-dependent effect | 43.6 | > 100 | Dose-dependent effect | > 100 | Dose-dependent effect | 17.4 | > 100 | Dose-dependent effect | 7.02 | > 100 | > 100 | Dose-dependent effect | 19.5 | LC50 [1]: > 100 µM; LC50 (concentration killing 50% of cells relative to time zero) (HOP-62): > 100 µM; LC50 (SK-MEL-28): > 100 µM; GI50 (A549): 9.67 µM; LC50 (concentration killing 50% of cells) (A549): > 100 µM; LC50 (COLO 205): > 100 µM; growth inhibition (GI) (HOP-92): Dose-dependent effect; GI50 (HOP-92): 90.6 µM; TGI (HOP-92): > 100 µM; CC50 (HOP-92): > 100 µM; TGI (U-251): > 100 µM; CC50 (U-251): > 100 µM |
| O=C1c2ccccc2C(=O)c2c1ccc1nc(SCCN3CCCC3)[nH]c21 | Dose-dependent effect | 15.5 | 29.4 | Dose-dependent effect | 18 | 33.2 | Dose-dependent effect | 2.2 | 4.47 | Dose-dependent effect | 15 | Dose-dependent effect | 3.07 | 16.7 | Dose-dependent effect | 3.42 | 14.9 | 39.6 | Dose-dependent effect | 6.84 | LC50 [1]: 55.8 µM; LC50 (SK-MEL-28): 9.08 µM; GI50 (A549): 3.8 µM; LC50 (COLO 205): 58.6 µM; TGI (U-251): 20.3 µM; CC50 (U-251): 47.1 µM |
